Activity calls are given as the source filed them. The rule behind the calls is not given here.
Tests used:
Mus musculus [1] = assay: Toxicity in athymic nude mouse implanted with mouse Ptch+/- p53-/- medulloblastoma cells assessed as body weight loss at 10 to 20 mg/kg, po administered twice daily via gavage measured every other day during compound dosing; format: organism-based; settings: in vivo
Summary of the method: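 Nude mice bearing subcutaneous right-flank Ptch+/-p53-/- medulloblastoma fragment allografts, dosed by oral gavage twice daily (vehicle 0.5% NaCMC suspension) once tumors reached 150–200 mm³. Body weights recorded alongside caliper tumor measurements taken every other day; five animals per group.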

Mus musculus [2] = species: Mus musculus; assay: Inhibition of hedgehog signaling pathway in mouse Light2 cells at 100 nM after 48 hrs by Gli-luciferase reporter gene assay relative to control; format: cell-based
Summary of the method: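 Single-concentration screen at 100 nM in Light II cells (NIH-3T3 with stable Gli-firefly luciferase reporter and Renilla luciferase vector), kept in DMEM/10% FBS with zeocin and G418 at 37°C, 5% CO₂. Cells treated 48 h; percent inhibition of Gli reporter from dual luciferase assay.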

Medulloblastoma cell [3] = assay: Anti-tumor activity against mouse Ptch+/- p53-/- medulloblastoma cells implanted in athymic nude mouse assessed as tumor growth inhibition at 10 to 20 mg/kg, po administered twice daily via gavage measured every other day during compound dosing; format: functional, organism-based
Summary of the method: (§1)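 Allograft from spontaneous intracranial medulloblastomas of Ptch+/-p53-/- mice, first passaged subcutaneously in athymic nude mice; 1 mm³ fragments implanted by trocar into the right flank. Oral gavage twice a day started at 150–200 mm³, in 0.5% NaCMC suspension. Caliper length and width taken every other day, V = L×W²/2. Five mice per group, means ± SEM.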

[4] = Inhibition of hedgehog signaling pathway in mouse Light2 cells after 48 hrs by Gli-luciferase reporter gene assay; format: cell-based
Medulloblastoma cell [5] = assay: Anti-tumor activity against mouse Ptch+/- p53-/- medulloblastoma cells implanted in athymic nude mouse assessed as tumor growth inhibition at 20 mg/kg, po administered twice daily via gavage measured every other day during compound dosing; format: functional, organism-based; summary of the method: as §1

Structure (SMILES) | IC50 [4] [nM] | Activity (Mus musculus [1]) | inhibition (Mus musculus [2]) [%] | TGI (Medulloblastoma cell [3]) | TGI (Medulloblastoma cell [5])
Cc1c(-c2ccnn2C)nnc(N2CCC(NC(=O)Oc3ccccc3)CC2)c1C | > 100 | – | 41.2 | – | –
Cc1c(-c2ccnn2C)nnc(N2CCC(NC(=O)OC3CCCCC3)CC2)c1C | > 100 | – | 26.6 | – | –
Cc1c(-c2ccnn2C)nnc(N2CCC(NC(=O)Nc3ccccc3)CC2)c1C | > 100 | – | 26.2 | – | –
Cc1c(-c2ccnn2C)nnc(N2CCC(NC(=O)NC3CCCCCC3)CC2)c1C | > 100 | – | 45.7 | – | –
Cc1c(-c2ccncc2)nnc(N2CCC(NC(=O)c3ccc(F)cc3C(F)(F)F)CC2)c1C | 43.2 | – | 76 | – | –
Cc1c(-c2ccnn2C)nnc(N2CCC(Nc3cnc(C(C)(C)O)cn3)CC2)c1C | > 100 | – | 10.8 | – | –
Cc1c(-c2ccnn2C)nnc(N2CCC(Nc3ccc(C(C)(C)O)cn3)CC2)c1C | > 100 | – | 31.8 | – | –
Cc1c(-c2ccnn2C)nnc(N2CCC(NC(=O)Nc3cccnc3)CC2)c1C | > 100 | – | 3.47 | – | –
Cc1c(-c2ccnn2C)nnc(N2CCN(C(=O)c3ccc(F)cc3C(F)(F)F)CC2)c1C | > 100 | – | -6.57 | – | –
Cc1c(-c2ccnn2C)nnc(N2CCC(NC(=O)c3cccc(F)c3)CC2)c1C | > 100 | – | 82.1 | – | –
Cc1c(-c2ccnn2C)nnc(N2CCC(Nc3ccc(C(C)(C)O)nn3)CC2)c1C | > 100 | – | 20.6 | – | –
Cc1c(-c2ccnn2C)nnc(N2CCC(NC(=O)NC3CCCC3)CC2)c1C | > 100 | – | 24.4 | – | –
Cc1c(-c2ccc(Cl)cc2)nnc(N2CCC(NC(=O)c3ccc(F)cc3C(F)(F)F)CC2)c1C | 43.8 | – | 85 | – | –
Cc1c(-c2ccnn2C)nnc(N2CCC(NC(=O)c3c(F)cccc3C(F)(F)F)CC2)c1C | 42.9 | – | 79.8 | – | –
Cc1c(-c2ccnn2C)nnc(N2CCC(Nc3cnc(S(C)(=O)=O)cn3)CC2)c1C | > 100 | – | 23.8 | – | –
Cc1c(-c2ccnn2C)nnc(N2CCC(NC(=O)c3cc(F)ccc3C(F)(F)F)CC2)c1C | 61.5 | – | 82 | – | –

These reach a lower IC50 [4]. Values come first.

IC50 [4] [nM] | Structure (SMILES) | Activity (Mus musculus [1]) | inhibition (Mus musculus [2]) [%] | TGI (Medulloblastoma cell [3]) | TGI (Medulloblastoma cell [5])
2.33 | Cc1c(-c2ccnn2C)nnc(N2CCC(NC(=O)c3ccc(F)cc3C(F)(F)F)CC2)c1C | Non-Toxic | 89.5 | Active | –
36.5 | Cc1c(-c2ccnn2C)nnc(N2CCC(NC(=O)c3ccc(Oc4ccccc4)cc3C(F)(F)F)CC2)c1C | – | 78.9 | – | –
2.46 | CS(=O)(=O)c1ccc(C(=O)Nc2ccc(Cl)c(-c3ccccn3)c2)c(Cl)c1 [VISMODEGIB] | – | 108 | – | Active
16.6 | Cc1c(-c2ccnn2C)nnc(N2CCC(NC(=O)c3ccc(Oc4ccccc4F)cc3C(F)(F)F)CC2)c1C | – | 91.5 | – | –
32.5 | Cc1c(-c2ccnn2C)nnc(N2CCC(NC(=O)c3ccc(Sc4ccccc4)cc3C(F)(F)F)CC2)c1C | – | 82.8 | – | –
8.5 | Cc1c(-c2ccc(C#N)cc2)nnc(N2CCC(NC(=O)c3ccc(F)cc3C(F)(F)F)CC2)c1C | – | 111 | – | –
30 | Cc1c(-c2ccnn2C)nnc(N2CCC(N(C)C(=O)c3ccc(F)cc3C(F)(F)F)CC2)c1C | – | 60.9 | – | –
32.8 | Cc1c(-c2ccnn2C)nnc(N2CCC(NC(=O)c3ccccc3C(F)(F)F)CC2)c1C | – | 79.7 | – | –
25.1 | Cc1c(-c2ccnn2C)nnc(N2CCC(NC(=O)c3ccc(Cl)cc3C(F)(F)F)CC2)c1C | – | – | – | –
22 | COc1ccc(-c2nnc(N3CCC(NC(=O)c4ccc(F)cc4C(F)(F)F)CC3)c(C)c2C)cc1 | – | 74.5 | – | –
36.4 | Cc1c(-c2ccnn2C)nnc(N2CC[C@@H](NC(=O)c3ccc(F)cc3C(F)(F)F)C2)c1C | – | 54.1 | – | –
12.2 | Cc1ccc(-c2nnc(N3CCC(NC(=O)c4ccc(F)cc4C(F)(F)F)CC3)c(C)c2C)cc1 | – | 101 | – | –
25.5 | Cc1c(-c2ccccc2)nnc(N2CCC(NC(=O)c3ccc(F)cc3C(F)(F)F)CC2)c1C | – | 90.2 | – | –
7.02 | Cc1c(-c2ccccc2Cl)nnc(N2CCC(NC(=O)c3ccc(F)cc3C(F)(F)F)CC2)c1C | – | 106 | – | –
2.26 | CN(C(=O)c1ccc(F)cc1C(F)(F)F)C1CCN(c2nnc(-c3ccnn3C)c3ccccc23)CC1 [TALADEGIB] | – | 95 | – | –

From ChEMBL document CHEMBL4118161, “Synthesis and evaluation of novel dimethylpyridazine derivatives as hedgehog signaling pathway inhibitors” (Bioorg Med Chem, 2018)
